Screening data: PubChem, Broad Institute
RAD54 inh – inhibitors of human RAD54 branch migration, primary screen, biochemical, fluorescence, single point. 0.14% of 360,000 active. DNA repair and recombination protein RAD54-like (Homo sapiens), Q92698. inhibition, % at 10.4 µM. RAD54 Holliday junction branch migration, FAM/BHQ fluorescence;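 active means mean normalized replicate activity at least 40 and at least half of replicates scoring 40 or more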;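 further: 0% = median of neutral control wells and 100% = median of positive control wells; inhibitors cause a drop in the FAM fluorescence signal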
Target sequence (Q92698 whole entry, looked up): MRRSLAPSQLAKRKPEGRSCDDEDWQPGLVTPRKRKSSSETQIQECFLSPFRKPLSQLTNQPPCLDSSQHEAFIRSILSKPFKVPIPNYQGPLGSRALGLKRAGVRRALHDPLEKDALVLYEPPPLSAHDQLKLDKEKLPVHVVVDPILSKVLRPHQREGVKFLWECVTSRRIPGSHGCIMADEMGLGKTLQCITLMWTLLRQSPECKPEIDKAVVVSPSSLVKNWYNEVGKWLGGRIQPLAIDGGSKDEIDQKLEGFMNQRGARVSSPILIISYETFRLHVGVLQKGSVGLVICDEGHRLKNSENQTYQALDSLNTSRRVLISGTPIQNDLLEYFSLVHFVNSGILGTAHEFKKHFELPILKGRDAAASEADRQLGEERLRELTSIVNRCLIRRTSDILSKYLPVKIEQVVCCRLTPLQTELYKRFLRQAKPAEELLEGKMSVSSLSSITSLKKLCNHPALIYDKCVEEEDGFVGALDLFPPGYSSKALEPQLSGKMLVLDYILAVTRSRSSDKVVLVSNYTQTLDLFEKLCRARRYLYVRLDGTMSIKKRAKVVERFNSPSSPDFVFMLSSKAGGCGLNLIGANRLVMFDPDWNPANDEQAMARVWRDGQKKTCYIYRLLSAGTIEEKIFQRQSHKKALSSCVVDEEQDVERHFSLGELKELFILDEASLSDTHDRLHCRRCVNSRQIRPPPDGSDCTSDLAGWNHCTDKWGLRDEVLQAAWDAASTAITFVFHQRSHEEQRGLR
RAD52 anneal inh – RAD52 DNA annealing inhibitors, primary screen, biochemical, FRET, single point, set 2; recombinant RAD52 DNA annealing, FRET fluorescence; inhibition, % at 18.7 µM; 0.46% of 360,000 active;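 active means every replicate showing at least 50% inhibition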
PglD inh – C. jejuni PglD acetyltransferase inhibitors, primary screen, biochemical, DTNB colorimetric, single point; 0.098% of 360,000 active; UDP-N-acetylbacillosamine N-acetyltransferase PglD (Campylobacter jejuni); inhibition, % at 12.5 µM; purified PglD enzyme, DTNB colorimetric CoA detection; in the data active means inhibition above about 16%, passing the limit was not always enough
Cneo AK release – Cryptococcus neoformans cell lysis inducers, primary screen, AK release luminescence, single concentration; AID 651654, 2012; C. neoformans lysis, adenylate kinase release luminescence, 4 h; normalised: neutral wells 0, clomiphene wells 100; 0.2% of 360,000 active; lysis activity, % at 15 µM;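 active means mean lysis activity across replicates of at least 80%, whatever share of replicates individually reach that level; inactive means mean lysis activity below 80%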
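Test system: log-phase Cryptococcus neoformans yeast cells. Input: 5 × 10^6 yeast cells/mL. Medium: fresh YPD growth medium. Doses: single dose. Incubation: static 4 h at 37 °C with compound, 1 h detection. Measured by: luminescent adenylate kinase detection reagent. Read-out: signal increase indicating cell lysis. Benchmarks: Clomiphene.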
rRNA inh HTS – reduced GFP signal of wild-type E. coli, primary screen, bacterial rRNA inhibitor project, GFP/RFP fluorescence, OD600, single point; E. coli WT GFP vs humanized-ribosome RFP mutants, 24 h; hits give low values; DMSO median 0, no signal -100; GFP signal change (wild-type ribosome), % (no concentration beside the values); 1.6% of 350,000 active; AID 720706, 2013;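 active means significant combined selectivity score with lowered wild-type GFP, culture density cut under 30%, mutant RFP and density less affected; inactive means any of these conditions unmet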
* = called active by the depositor; nt = no result given. In the library only some 1.9% were active in any assay of this set; here they are far more common.

SMILES	RAD54 inh	RAD52 anneal inh	PglD inh	Cneo AK release	rRNA inh HTS
CCCNC(=O)N(C)C[C@@H]1Oc2ncc(C#CCc3ccccc3)cc2C(=O)N([C@@H](C)CO)C[C@@H]1C	6.6	3.5	-0.5	96.8*	3.1
C[C@@H]1CN([C@@H](C)CO)S(=O)(=O)c2ccc(C#C[C@@H](C)O)cc2O[C@H]1CN(C)Cc1ccncc1	-5.2	11.7	0.4	-1.3	-10.8
CC(=O)c1cccc(NC(=O)c2ccc(N(C)S(=O)(=O)c3ccc(C)cc3)cc2)c1	2.8	-13.5	0.8	-1.8	-24.5*
N#C/C(=C(\O)Cc1ccccc1)c1nc2ccccc2[nH]1	-2.7	nt	19.4	0.9	nt
O=C(COC(=O)CCC1CCCC1)Nc1nc2c(F)c(F)c(F)cc2s1	2.6	-34.5	-3.8	90.6*	nt
CCOc1cc(C)cc2oc(=O)cc(-c3ccccc3)c12	4.7	-3.5	4.3	-0.9	-36.5*
CC(=O)CCc1oc2ccc(C)cc2c1Cc1ccccc1	-3.3	-24.9	0.2	-0.3	-24.6
NC(=O)C1Cc2ccccc2CN1C(=O)c1cc(C2CC2)nn1-c1ccccc1 (configuration not stated)	-11.0	-14.0	3.2	0.4	-20.6*
CC(C)C#Cc1cnc2c(c1)C(=O)N([C@H](C)CO)C[C@@H](C)[C@@H](CN(C)Cc1cncnc1)O2	-9.2	14.6	4.5	4.7	3.8
CC1(Cc2ccc(C(F)(F)F)nc2)C(=O)Nc2cc(-c3ccccc3Cl)ccc21 (configuration not stated)	-1.3	-18.4	-0.6	-1.8	-0.5
COc1cc(/C=C/C(=O)OCC(=O)Nc2ccc3c(c2)OCO3)ccc1O	0.6	-17.0	-5.2	-1.3	-11.8
COc1cccc(NC(C)(C)c2nnnn2-c2c(C)cccc2C)c1	4.9	-5.5	-1.5	0.2	-24.2*
C/C=C/c1cnc2c(c1)C(=O)N([C@H](C)CO)C[C@@H](C)[C@H](CN(C)C(=O)C1CCC1)O2	nt	nt	nt	nt	-3.2
C[C@H](CO)N1C[C@H](C)[C@H](CN(C)Cc2ccncc2)Oc2ccc(NS(=O)(=O)c3ccc(Cl)cc3)cc2CC1=O	-1.4	-7.2	-1.6	-2.5	-1.2
CO[C@H]1CN(C)C(=O)c2cc(NC(=O)NC3CCCCC3)ccc2OC[C@@H](C)N(C(C)=O)C[C@H]1C	4.8	11.7	0.4	1.1	0.9
COC(=O)C[C@@H]1CC[C@H]2[C@@H](COc3ccc(NC(=O)c4ccc(OC)cc4)cc3C(=O)N2C)O1	-8.6	0.6	-4.0	-0.3	-2.9
Cc1ccc(S(=O)(=O)/N=C(/Nc2c(C)n(C)n(-c3ccccc3)c2=O)c2ccccc2)cc1	0.6	-14.2	-2.6	6.3	2.9
O=C(N[C@H]1CC[C@@H](CCn2cc(-c3ccccc3)nn2)O[C@@H]1CO)c1cnccn1	5.7	1.4	3.2	92.9*	2.7
Cc1cccc2nc(CSc3ccccc3C(=O)O)cn12	nt	-4.5	nt	nt	0.3
N#Cc1c(NC(=O)c2cccc(S(=O)(=O)Nc3ccc(C(=O)O)cc3)c2)sc2c1CCCC2	nt	-12.2	nt	nt	-24.2*
CO[C@H]1CN(C)C(=O)c2cc(NS(C)(=O)=O)ccc2OC[C@H](C)N(Cc2nccs2)C[C@@H]1C	-4.8	-4.3	-0.3	-0.1	0.2
Cc1[nH]n(-c2ccccc2)c(=O)c1C(c1ccc(C(=O)O)cc1)c1c(C)[nH]n(-c2ccccc2)c1=O	nt	-13.4	nt	nt	-18.8*
Cc1nc(-c2ccccn2)nc(SCC(=O)c2ccccc2)c1Cl	-1.9	-7.6	-3.7	6.9	-22.6*
C[C@@H](O)C#Cc1ccc([C@@H]2[C@H]3CN(CC4CC4)CCCCN3[C@H]2CO)cc1	4.2	-7.5	2.6	114.6*	-1.8
O=C(O)c1cccc2cccc(-c3c4ccc(=O)c(O)c-4oc4c(O)c(O)ccc34)c12	nt	-29.0	nt	nt	-22.3*
O=C(O)C(F)=C1c2ccccc2-c2ccccc21	1.9	-10.6	0.8	-1.1	-30.0*
O=C(c1ccccc1)c1c(O)nc(-c2ccccc2)n(-c2ccccc2)c1=O	2.9	-21.9	1.5	1.9	-24.9*
Cc1occc1C(=O)NNC(=S)Nc1cccc([N+](=O)[O-])c1	6.3	-13.5	-4.5	1.5	-19.0*
O=C1c2ccccc2C(c2nnnn2Cc2ccccc2)N1CCc1ccc(O)cc1 (configuration not stated)	nt	-4.7	nt	nt	-27.6*
N#C/C(=C/c1ccc(Br)s1)C(=O)NCCc1c[nH]c2ccccc12	nt	-14.6	nt	nt	nt
